Assay results of several laboratories.
DRD4: D(4) dopamine receptor (DRD4, Homo sapiens, UniProt P21917)
KIT V560G: Mast/stem cell growth factor receptor Kit (KIT, Homo sapiens, UniProt P10721, V560G)
PI4KA: Phosphatidylinositol 4-kinase alpha (PI4KA, Homo sapiens, UniProt P42356)
COQ8A: Atypical kinase COQ8A, mitochondrial (COQ8A, Homo sapiens, UniProt Q8NI60)

SMILES	target	assay	system	setting	inhibition
CCCNc1nc2ccccc2n1Cc1ccc(Cl)cc1	DRD4	ligand displacement		10 µM	2.14%
CN(C)C1CCN(CC#Cc2nn(C3CCCC3)c3nc(NCc4ccccc4)ncc23)C1 (centres unmarked)	Protein kinase C iota type (PRKCI, Homo sapiens, UniProt P41743)	enzyme activity, inhibitor, FRET		1 µM	5%
O=C(Oc1nsnc1N1CCN(c2ccccc2)CC1)N1CCCCC1	Monoacylglycerol lipase ABHD6 (ABHD6, Homo sapiens, UniProt Q9BV23)	enzyme activity, inhibitor, fluorescence		1 µM, lysate	40%
COc1cc2c3c(c1OC)-c1cc4c(cc1CC3N(CC1CC1)CC2c1ccccc1)OCO4 (centres unmarked)	5-hydroxytryptamine receptor 5A (HTR5A, Homo sapiens, UniProt P47898)	ligand displacement, radioligand		10 µM	-18.2%
CC/C(=N\NC(=O)NCc1cccc(O)c1)c1ccc(O)c(C)c1O	KIT V560G	enzyme activity, inhibitor		0.1 µM	0.1%
N#Cc1cc(Cn2c(N3CCCC3)nc3ccccc32)ccc1F	DRD4	ligand displacement		10 µM	-0.93%
CCN1CCN(Cc2ccc(NC(=O)c3ccc(C)c(Oc4ccnc5[nH]ccc45)c3)cc2C(F)(F)F)CC1	PI4KA	target engagement in cells, inhibitor, chemoproteomics	Huh-7	10 µM	-10.4%
CN1CC(Oc2cnc(C#N)cc2-c2ccn3nc(NC(=O)C4CC4)cc3c2)C1	Tribbles homolog 2 (TRIB2, Homo sapiens, UniProt Q92519)	enzyme activity, inhibitor		1 µM	9%
O=C(CSc1nc2nccnc2c(=O)n1CCc1ccccc1)Nc1nccs1	COQ8A	enzyme activity, inhibitor		10 µM	10%
COc1cc(-c2cc(-c3ccc(N4CCNCC4)cc3)cnc2N)cc(OC)c1OC	KIT V560G	enzyme activity, inhibitor		0.1 µM	4%
CC(C)CCn1c(SCC(=O)Nc2ccccc2C(F)(F)F)nc2nccnc2c1=O	PI4KA	enzyme activity, inhibitor		10 µM	< 20%
CCN(CC)c1ccc(C2Nc3ccc(C(=O)c4ccccc4)cc3NC3=C2C(=O)CC(C)(C)C3)cc1 (centres unmarked)	DRD4	ligand displacement, radioligand		10 µM	100%
Cn1cnc(Br)c1C1=CN(c2ncnc3[nH]cnc23)CCS1	Mitogen-activated protein kinase kinase kinase 19 (MAP3K19, Homo sapiens, UniProt Q56UN5)	enzyme activity, inhibitor, radiometric		50 nM	29.5%
CS(=O)(=O)Nc1cccc(-c2csc(NC(=O)CSc3nc4nccnc4c(=O)n3CCc3ccccc3)n2)c1	COQ8A	enzyme activity, inhibitor		10 µM	14%
